# From ChEMBL document CHEMBL1154008, “Synthesis and in vitro activity of new tetrahydronaphtho[1,2-b]azepine derivatives against Trypanosoma cruzi and Leishmania chagasi parasites” (Bioorg Med Chem Lett, 2009)
# Legend:
# Trypanosoma cruzi [1] = assay: Antiparasitic activity against Trypanosoma cruzi 320I04 epimastigotes […] after 72 hrs; assay type: functional, organism-based
# Outline: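 Free parasite forms (T. cruzi 320I04 epimastigotes; L. chagasi MHOM/BR/74/PP75 promastigotes) exposed to compounds for 72 h at 27 °C. IC50/IC90 taken as the concentrations giving 50% or 90% growth inhibition. Values are representative of one experiment out of three.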
# Trypanosoma cruzi [2] = assay: Antiparasitic activity against Trypanosoma cruzi 320I04 intracellular amastigotes infected in african green monkey Vero cells after 72 hrs; assay type: functional, organism-based; conditions: 320I04, Vero
# Leishmania chagasi = assay: Antiparasitic activity against Leishmania chagasi MHOM/BR/74/PP75 promastigotes infected in human THP1 cells after 72 hrs; conditions: MHOM/BR/74/PP75, THP-1, 72 h
# [3] = Cytotoxicity against african green monkey Vero cells after 72 hrs by MTT assay; assay type: cell-based; conditions: chlorocebus sabaeus
# Outline: (§1)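 Vero or transformed THP-1 cells exposed to a 3-fold compound dilution series, in triplicate, for 72 h at 37 °C. Toxicity read by MTT reduction. CC50/CC90 taken as the concentrations killing 50% or 90% of cells. Values are representative of one experiment out of three.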
# [4] = Cytotoxicity against human THP1 cells after 72 hrs by MTT assay; assay type: cell-based; conditions: THP-1 cells; outline: as §1
# [5] = Selectivity index, ratio of CC50 for african green monkey Vero cells to IC50 for Trypanosoma cruzi 320I04 epimastigotes; assay type: functional
# Outline: (§2)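 SI calculated as Vero CC50 divided by T. cruzi IC50, or THP-1 CC50 divided by L. chagasi IC50. Both values come from 72 h exposures: parasites at 27 °C, mammalian cells at 37 °C with MTT read-out.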
# [6] = Selectivity index, ratio of CC50 for african green monkey Vero cells to IC50 for Trypanosoma cruzi 320I04 intracellular amastigotes; assay type: functional
# [7] = Selectivity index, ratio of CC50 for human THP1 cells to IC50 for Leishmania chagasi MHOM/BR/74/PP75 promastigotes; assay type: functional, THP-1; outline: as §2
IC50 (Trypanosoma cruzi [1]) [µM],IC90 (Trypanosoma cruzi [1]) [µM],IC50 (Trypanosoma cruzi [2]) [µM],IC90 (Trypanosoma cruzi [2]) [µM],IC50 (Leishmania chagasi) [µM],IC90 (Leishmania chagasi) [µM],Compound,CC50 at 72 h [3] [µM],CC90 at 72 h [3] [µM],CC50 at 72 h [4] [µM],CC90 at 72 h [4] [µM],Ratio CC50/IC50 [5],Ratio CC50/IC50 [6],Ratio CC50/IC50 [7]
90.5,> 300,> 100,> 100,70.4,113,Fc1ccc([C@@H]2C[C@@H]3Cc4ccc5ccccc5c4N2O3)cc1,> 300,> 300,> 300,> 300,>3.3,>3,>4.3
100,293,> 100,> 100,184,> 300,Clc1ccccc1[C@@H]1C[C@@H]2Cc3ccc4ccccc4c3N1O2,37.2,> 300,> 300,> 300,0.4,<0.4,>1.6
